# Source: ChEMBL document CHEMBL2029341, “Synthesis and evaluation of indole-based chalcones as inducers of methuosis, a novel type of nonapoptotic cell death” (J Med Chem, 2012)
# pIC50: −log10 of the molar value. Activity calls are given as the source filed them. The calls are words filed in the database; no cut-off is given here.
# Key:
# U-251 [1] = assay: Cytotoxicity against human U251 cells assessed as colony formation at 10 uM treated for 48 hrs followed by washout measured after 2 weeks relative to control
# U-251 [2] = assay: Induction of methuosis in human U251 cells assessed as induction of cellular vacuolization at 10 uM after 24 to 48 hrs by phase contrast microscopic analysis; format: functional, cell-based
# Procedure, shortened: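 U251 glioblastoma cells in DMEM with 10% FBS at 37 °C under 5% CO2. Compound added in DMSO at 10 μM one day after plating; vehicle-only controls. Live cells examined by phase-contrast microscopy at 24 and 48 h for phase-lucent cytoplasmic vacuoles, with cell rounding and detachment taken as methuosis hallmarks.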
# U-251 [3] = assay: Cytotoxicity against human U251 cells assessed as reduction of cell viability at 10 uM after 48 hrs by MTT assay relative to control
# U-251 [4] = assay: Cytotoxicity against human U251 cells assessed as inhibition of colony formation at 10 uM treated for 48 hrs followed by washout measured after 2 weeks relative to control; format: functional
# Procedure, shortened: (§1)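 U251 cells at 2,500 per 100 mm dish; one day after plating, compound added for 48 h (10 μM, or graded concentrations), then removed and cultures refed every 2 d. Colonies >50 cells counted at two weeks after methanol fixation and crystal violet staining; percent of DMSO control dishes, mean ± S.D. of three dishes.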
# U-251 [5] = assay: Cytotoxicity against human U251 cells assessed as inhibition of colony formation at 2 to 10 uM treated for 48 hrs followed by washout measured after 2 weeks relative to control; format: functional, cell-based
# Procedure, shortened: as §1
# U-251 [6] = assay: Induction of methuosis in human U251 cells assessed as induction of cellular vacuolization at 2.5 after 3 days by phase contrast microscopic analysis; format: functional, cell-based
# Procedure, shortened: (§2)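 One day after plating, U251 cells given 2.5 μM or 10 μM final compound or DMSO vehicle; live cells viewed by phase-contrast microscopy on three sequential days, without medium change or compound replenishment, for phase-lucent cytoplasmic vacuoles, rounding and detachment.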
# U-251 [7] = assay: Cytotoxicity against human U251 cells assessed as reduction of cell growth and viability at 2.5 to 10 uM after 3 days by cell counting
# U-251 [8] = assay: Cytotoxicity against human temozolomide-resistant U251 cells assessed as reduction of cell viability at 2.5 to 10 uM after 48 hrs by colony formation assay
# U-251 [9] = assay: Induction of methuosis in human U251 cells assessed as induction of cellular vacuolization at 2.5 to 10 uM after 3 days by phase contrast microscopic analysis; format: functional, cell-based
# U-251 [10] = assay: Cytotoxicity against human U251 cells assessed as inhibition of colony formation at 5 to 20 uM treated for 48 hrs followed by washout measured after 2 weeks relative to control; format: functional, cell-based
# Procedure, shortened: as §1
# U-251 [11] = assay: Induction of methuosis in human temozolomide-resistant U251 cells assessed as induction of cellular vacuolization at 2.5 to 10 uM after 3 days by phase contrast microscopic analysis; format: functional, cell-based
# U-251 [12] = assay: Cytotoxicity against human U251 cells after 48 hrs by MTT assay; conditions: U-251, 48 h
# U-251 [13] = assay: Induction of methuosis in human U251 cells assessed as induction of cellular vacuolization at 2.5 uM after 1 to 2 days by phase contrast microscopic analysis; format: functional, cell-based
# Procedure, shortened: as §2
SMILES,"level, % of control at 10 µM (U-251 [1])",Activity (U-251 [2]),Activity (U-251 [3]),further results
O=C(/C=C/c1c[nH]c2ccccc12)c1ccccn1,53%,inactive,96%,
Cc1ccc(C(=O)/C=C/c2c[nH]c3ccccc23)cc1,,inactive,,
COc1ccc2c(c1)c(/C=C/C(=O)c1ccncc1)cn2C,52%,Active,73%,
O=C(/C=C/c1c[nH]c2ccccc12)c1ccncc1,22%,Active,58%,
O=C(/C=C/c1c[nH]c2ccc(O)cc12)c1ccncc1,72%,inactive,107%,
COc1ccc2[nH]cc(/C=C/C(=O)c3ccncc3)c2c1,2%,Active,58%,
Cc1[nH]c2ccc(N=[N+]=[N-])cc2c1/C=C/C(=O)c1ccncc1,,,,inhibition (U-251 [4]): Active
Cc1[nH]c2ccccc2c1/C=C/C(=O)c1ccncc1,8%,Active,24%,inhibition (U-251 [5]): Active; Activity (U-251 [6]): inactive; inhibition (U-251 [7]): Active; Activity (U-251 [8]): Active; Activity (U-251 [9]): Active; inhibition (U-251 [10]): Active; Activity (U-251 [11]): Active; pIC50 (U-251 [12]): 5.32; Activity (U-251 [13]): Active
O=C(COc1ccccc1)c1c[nH]c2ccccc12,,inactive,,
O=C(/C=C/c1c[nH]c2ccccc12)c1ccccc1,76%,inactive,109%,
O=C(NCCc1c[nH]c2ccc(Cl)cc12)c1cccnc1,,inactive,,
Cc1[nH]c2ccc(OCc3ccc(C(=O)O)cc3)cc2c1/C=C/C(=O)c1ccncc1,71%,inactive,79%,
COc1cc2c(/C=C/C(=O)c3ccncc3)c(C)[nH]c2cc1N=[N+]=[N-],,,,inhibition (U-251 [4]): Active
O=C(/C=C/c1c[nH]c2ccc(OCc3ccccc3)cc12)c1ccncc1,8%,Active,56%,
O=C(/C=C/c1c[nH]c2ccccc12)c1cccnc1,71%,inactive,72%,
COc1ccc(C(=O)/C=C/c2c[nH]c3ccc(Br)cc23)cc1,,inactive,,
COC(=O)c1ccc(COc2ccc3[nH]c(C)c(/C=C/C(=O)c4ccncc4)c3c2)cc1,76%,inactive,79%,
Oc1cccc(/N=C/c2c[nH]c3ccccc23)c1,,inactive,,
COc1ccc2[nH]cc(/C=C/C(=O)c3cnccn3)c2c1,96%,inactive,88%,
O=C(/C=C/c1c[nH]c2ccccc12)c1ccc(Cl)cc1,,inactive,,
COc1ccc2[nH]cc(/C=C/C(=O)c3cccnc3)c2c1,99%,inactive,90%,
Cc1[nH]c2ccc(O)cc2c1/C=C/C(=O)c1ccncc1,43%,Active,101%,
